The source of these data is ChEMBL document CHEMBL1140342, “Antitumor activity of C-methyl-beta-D-ribofuranosyladenine nucleoside ribonucleotide reductase inhibitors” (J Med Chem, 2005).

A value given as a limit tells only on which side of the number the result lay.

Assay type in all cases: functional, cell-based
The subject of one experiment is HT-29. As to the kind of experiment: In vitro inhibitory activity against human colon carcinoma HT-29 cell line. The method in brief: (§1)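 Cells kept in 10% FBS medium, RPMI 1640 for K562/K562IU and MEM alpha for HT-29/MCF-7; adherent lines trypsinized to single-cell suspension. Log-phase cells seeded at about 50 000 cells/mL, acclimatized 24 h, then exposed to compound dilutions (up to 100 μM) in triplicate for 48 h at 37 °C, 5% CO2. MTS/PMS tetrazolium reduction 3 h, A490; IC50 = concentration giving 50% growth inhibition.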

For a further experiment, the system named is MCF7. As to the kind of experiment: In vitro inhibitory activity against human breast carcinoma MCF-7 cell line. The method in brief: as §1
Experiment [1] deals with K562. As to the kind of experiment: In vitro inhibitory activity against human myelogenous leukemia K562 cell line. The method in brief:
as §1

Experiment [2] deals with K562. As to the kind of experiment: In vitro inhibitory activity against human leukemia K562IU cell line. The method in brief: as §1

Regarding `C[C@]1(O)C(n2cnc3c(N)nc(Cl)nc32)O[C@H](CO)[C@H]1O` (stereo partly drawn), the half-inhibitory concentration (IC50) with HT-29, in the experiment on MCF7, in the experiment on K562 [1] and in the experiment with K562 [2] was over 100 µM in each case.

On to `C[C@]1(O)C(n2cnc3c(NC4CC4)ncnc32)O[C@H](CO)[C@H]1O` (stereo partly drawn), for which the half-maximal inhibitory concentration (IC50) in the experiment with HT-29, with MCF7, with K562 [1] and with K562 [2] was over 100 µM throughout.

On to `CNc1ncnc2c1ncn2C1O[C@H](CO)[C@@H](O)[C@@]1(C)O` (stereo partly drawn), for which the half-maximal inhibitory concentration (IC50) in the experiment on HT-29, with MCF7, in the experiment on K562 [1] and in the experiment with K562 [2] was over 100 µM in each case.

For `C[C@@]1(O)[C@H](O)[C@@H](CO)O[C@H]1n1cnc2c(N)ncnc21`, the IC50 with HT-29 was over 100 µM; with MCF7 it was over 100 µM; in the experiment with K562 [1], 16 µM; with K562 [2] it was over 100 µM.

As to `OC[C@H]1O[C@@H](n2cnc3c(NC4CC4)ncnc32)C(O)[C@@H]1O` (single isomer, unassigned), the IC50 in the experiment with HT-29 is over 100 µM; in the experiment on MCF7 it was 93.4 µM; with K562 [1], over 100 µM; with K562 [2] it was over 100 µM.

With `Nc1nc(Cl)nc2c1ncn2[C@@H]1O[C@H](CO)[C@@H](O)C1O` (single isomer, unassigned), the IC50 in the experiment on HT-29 came out at 85.6 µM; in the experiment on MCF7 it was 72.6 µM; in the experiment with K562 [1] it was 15.4 µM; with K562 [2], 19.5 µM.

Consider `C[C@@]1(n2cnc3c(N)ncnc32)O[C@H](CO)[C@@H](O)C1O` (single isomer, unassigned), for which the concentration for half-maximal inhibition (IC50) was over 100 µM with HT-29, over 100 µM in the experiment on MCF7, 53 µM in the experiment on K562 [1] and over 100 µM in the experiment with K562 [2].

As for `CNc1ncnc2c1ncn2[C@@H]1O[C@H](CO)[C@@H](O)C1O` (single isomer, unassigned), the IC50 in the experiment with HT-29, in the experiment on MCF7, in the experiment with K562 [1] and in the experiment with K562 [2] was over 100 µM in each case.

Regarding `C[C@]1(O)C(O)[C@H](n2cnc3c(N)ncnc32)O[C@@H]1CO` (single isomer, unassigned), the IC50 in the experiment with HT-29 was found to be 23.2 µM; with MCF7, 17.5 µM; in the experiment on K562 [1], 18.2 µM; with K562 [2] it was 38.3 µM.

In the case of `C[C@]1(O)C(O)C(n2cnc3c(N)nc(Cl)nc32)O[C@@H]1CO` (single isomer, unassigned), the IC50 in the experiment on HT-29, with MCF7, in the experiment on K562 [1] and in the experiment with K562 [2] was over 100 µM each time.

Take `CNc1ncnc2c1ncn2C1O[C@H](CO)[C@@](C)(O)C1O` (single isomer, unassigned): the IC50 in the experiment on HT-29 worked out at 74.3 µM; in the experiment on MCF7, 68.1 µM; in the experiment with K562 [1], 43.9 µM; in the experiment with K562 [2], 93.8 µM.

For `C[C@]1(O)C(O)C(n2cnc3c(NC4CC4)ncnc32)O[C@@H]1CO` (single isomer, unassigned), the IC50 in the experiment on HT-29 is over 100 µM; with MCF7 it was over 100 µM; in the experiment with K562 [1], 73 µM; in the experiment with K562 [2] it was over 100 µM.
